The values below come from ChEMBL document CHEMBL3272173, “Synthesis and biological activity of peptide antagonists of luliberin (luteinizing hormone-releasing hormone)” (J Med Chem, 1979).

Peptide text beside a SMILES is read from it. * marks the point of attachment. Cbz = O=C(OCc1ccccc1)*; Boc = CC(C)(C)OC(=O)*; NHBn = c1ccc(CN*)cc1; Bn = c1ccc(C*)cc1

In test [1] the target is T1, Gonadotropin-releasing hormone receptor (Rattus norvegicus) (UniProt P30969).
T1 sequence (whole entry): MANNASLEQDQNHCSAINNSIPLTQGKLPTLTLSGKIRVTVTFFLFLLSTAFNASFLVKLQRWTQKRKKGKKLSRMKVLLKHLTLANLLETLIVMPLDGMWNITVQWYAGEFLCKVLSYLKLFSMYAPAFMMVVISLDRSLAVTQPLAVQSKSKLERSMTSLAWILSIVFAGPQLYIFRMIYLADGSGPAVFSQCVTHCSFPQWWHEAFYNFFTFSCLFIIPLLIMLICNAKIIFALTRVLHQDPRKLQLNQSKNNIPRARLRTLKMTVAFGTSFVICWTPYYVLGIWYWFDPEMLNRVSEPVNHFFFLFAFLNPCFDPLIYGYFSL
Briefly: In vitro antagonist activity at GNRHR in CD rat anterior pituitary gland assessed as inhibition of LH-RH-stimulated LH release at compound to LH-RH molar ratio of 10000 after 4 hrs by radioimmunoassay. The conditions noted are these: concentration not given here. The method, boiled down:
(§1)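 Anterior pituitaries from diestrus CD rats (200-250 g) were dissociated enzymatically (collagenase, hyaluronidase, then Viokase). Cells were cultured 4 days at 1.67 × 10^5 cells/mL in DME with 10% horse serum and 2.5% fetal calf serum, then washed serum-free. Duplicate cultures received LH-RH (2-5 × 10^-10 M) with a single analogue concentration in serum-free DME for 4 h at 37 °C. LH in the medium was measured by RIA and reported as % inhibition of LH-RH-stimulated release.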

The test system of test [2] is Rattus norvegicus. Description: Antiovulatory activity in sc dosed CD rat assessed as blockade of ovulation administered as six doses at 1200, 1230, 1300, 1350, 1400 and 1450 hrs during proestrus stage measured during estrus stage by dissecting microscopic analysis. Format: functional. The method, boiled down:
(§2)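 Cycling Charles River CD rats were given six subcutaneous injections of analogue in 0.1 mL propylene glycol on the afternoon of proestrus, and controls received vehicle alone. Rats were killed the next morning (estrus). Ovulating animals were scored and ova in the oviducts were counted under a dissecting microscope.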

Test [3] concerns Rattus norvegicus. Briefly: Antiovulatory activity in CD rat assessed as blockade of ovulation at 1 mg, sc administered as six doses at 1200, 1230, 1300, 1350, 1400 and 1450 hrs during proestrus stage measured during estrus stage by dissecting microscopic analysis. Format: functional. The method, boiled down: as §2
For test [4], the target named is T1, Gonadotropin-releasing hormone receptor (Rattus norvegicus). Description: In vitro antagonist activity at GNRHR in CD rat anterior pituitary gland assessed as inhibition of LH-RH-stimulated LH release at compound to LH-RH molar ratio of 2800 after 4 hrs by radioimmunoassay. To be noted: concentration not given here. In outline: as §1
For test [5] the target is unchanged. Description: In vitro antagonist activity at GNRHR in CD rat anterior pituitary gland assessed as ratio of molar concentration of compound to LH-RH for inhibition of LH-RH-stimulated LH release after 4 hrs by radioimmunoassay. The method, boiled down:
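Monolayers were cultured 4 days from dissociated anterior pituitary cells of diestrus CD rats. They were exposed in duplicate to LH-RH (2-5 × 10^-10 M) plus multiple analogue concentrations in serum-free DME for 4 h at 37 °C. LH in the medium was measured by radioimmunoassay. The ED50 molar ratio is the analogue:LH-RH molar ratio giving 50% inhibition of LH-RH-stimulated LH release.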

For test [6] the target is unchanged. Briefly: In vitro antagonist activity at GNRHR in CD rat anterior pituitary gland assessed as inhibition of LH-RH-stimulated LH release at compound to LH-RH molar ratio of 20 after 4 hrs by radioimmunoassay. To be noted: concentration not given here. In outline: as §1
The target is the same in test [7]. Description: In vitro antagonist activity at GNRHR in CD rat anterior pituitary gland assessed as inhibition of LH-RH-stimulated LH release at compound to LH-RH molar ratio of 100 after 4 hrs by radioimmunoassay. To be noted: concentration not given here. In outline:
as §1

Test [8] shares this target. Description: In vitro antagonist activity at GNRHR in CD rat anterior pituitary gland assessed as inhibition of LH-RH-stimulated LH release at compound to LH-RH molar ratio of 200 after 4 hrs by radioimmunoassay. To be noted: concentration not given here. In outline: as §1

In the case of `CC(C)C[C@H](NC(=O)CNC(=O)[C@H](Cc1ccc(O)cc1)NC(=O)[C@H](CO)NC(=O)[C@H](Cc1c[nH]c2ccccc12)NC(=O)OCc1ccccc1)C(=O)N[C@@H](CCCNC(=N)N)C(=O)N1CCC[C@H]1C(=O)NCC(N)=O.Cl` (HELM PEPTIDE1{[O=C(OCc1ccccc1)[*:2]].W.S.Y.G.L.R.P.G.[am]}$$$$V2.0), in test [1], the inhibition (as a rule, the drop in the measured response relative to a control, in per cent) is 68%. In addition, the ED50 in test [2] was greater than 1 mg. The “inhibition (INH)” value in test [3] turned out to be 20%.

Regarding `CC(C)C[C@H](NC(=O)CNC(=O)[C@H](Cc1ccc(O)cc1)NC(=O)[C@H](CO)NC(=O)[C@H](Cc1c[nH]c2ccccc12)NC(=O)[C@H](Cc1cnc[nH]1)NC(=O)OCc1ccccc1)C(=O)N[C@@H](CCCNC(=N)N)C(=O)N1CCC[C@H]1C(=O)NCC(N)=O` (HELM PEPTIDE1{[O=C(OCc1ccccc1)[*:2]].H.W.S.Y.G.L.R.P.G.[am]}$$$$V2.0), in test [1], the inhibition stood at 58%.

In the case of `CCNC(=O)[C@@H]1CCCN1C(=O)[C@H](CCCNC(=N)N)NC(=O)[C@H](CC(C)C)NC(=O)CNC(=O)[C@H](Cc1ccc(O)cc1)NC(=O)[C@H](CO)NC(=O)[C@H](Cc1c[nH]c2ccccc12)NC(=O)[C@H](COCc1ccccc1)NC(=O)OC(C)(C)C` (Boc-S(Bn)WSYGLRP-NHEt), the inhibition in test [4] was 40%.

H-WSYGLRPG-NH2: the inhibition in test [1] is 15%.

Take `CCNC(=O)[C@@H]1CCCN1C(=O)[C@H](CCCNC(=N)N)NC(=O)[C@H](CC(C)C)NC(=O)[C@@H](Cc1ccccc1)NC(=O)[C@H](Cc1ccc(O)cc1)NC(=O)[C@H](CO)NC(=O)[C@H](Cc1c[nH]c2ccccc12)NC(=O)[C@H](CC(C)C)NC(=O)OCc1ccccc1.Cl`: the ED50 in test [5] was 3 molar ratio; in test [2], greater than 1 mg. In test [6], the inhibition worked out at 100%. In addition, the “inhibition (INH)” value in test [3] was 0%.

Regarding H-HWSYGLRPG-NH2, the inhibition in test [1] turned out to be 42%.

Turning to `CCNC(=O)[C@@H]1CCCN1C(=O)[C@H](CCCNC(=N)N)NC(=O)[C@H](CC(C)C)NC(=O)CNC(=O)[C@H](Cc1ccc(O)cc1)NC(=O)[C@H](CO)NC(=O)[C@H](Cc1c[nH]c2ccccc12)NC(=O)[C@@H](CC(C)C)NC(=O)OCc1ccccc1`, the inhibition in test [4] was determined as 51%.

`CCNC(=O)[C@@H]1CCCN1C(=O)[C@H](CCCNC(=N)N)NC(=O)[C@H](CC(C)C)NC(=O)[C@@H](Cc1c[nH]c2ccccc12)NC(=O)[C@H](Cc1ccc(O)cc1)NC(=O)[C@H](CO)NC(=O)[C@H](Cc1c[nH]c2ccccc12)NC(=O)[C@H](CCC(N)=O)NC(=O)OCc1ccccc1.Cl`: the inhibition in test [7] amounted to 100%. Further, the results for the ED50 in test [5] and in test [2] were 3.9 molar ratio and greater than 1 mg, respectively. For the same compound, in test [3], the “inhibition (INH)” value stood at 20%.

With `CC(C)C[C@H](NC(=O)CNC(=O)[C@H](Cc1ccc(O)cc1)NC(=O)[C@H](CO)NC(=O)[C@H](Cc1c[nH]c2ccccc12)NC(=O)[C@H](CCC(=O)NCc1ccccc1)NC(=O)OCc1ccccc1)C(=O)N[C@@H](CCCNC(=N)N)C(=O)N1CCC[C@H]1C(=O)NCC(N)=O.Cl` (HELM PEPTIDE1{[O=C(OCc1ccccc1)[*:2]].E.W.S.Y.G.L.R.P.G.[am]}|CHEM1{[c1ccc(CN[*:1])cc1]}$PEPTIDE1,CHEM1,2:R3-1:R1$$$V2.0), the inhibition in test [7] worked out at 96%. Moreover, the ED50 in test [5] was 360 molar ratio; in test [2], greater than 1 mg. Further, the “inhibition (INH)” value in test [3] is recorded as 40%.

For the compound `CCNC(=O)[C@@H]1CCCN1C(=O)[C@H](CCCNC(=N)N)NC(=O)[C@H](CC(C)C)NC(=O)CNC(=O)[C@H](Cc1ccc(O)cc1)NC(=O)[C@H](CO)NC(=O)[C@H](Cc1c[nH]c2ccccc12)NC(=O)[C@H](CCC(=O)NCc1ccccc1)NC(=O)OCc1ccccc1.Cl` (Cbz-E(NHBn)WSYGLRP-NHEt), the inhibition in test [7] stood at 88%. The ED50 in test [5] was 350 molar ratio; in test [2] it was greater than 1 mg. Further, the “inhibition (INH)” value in test [3] is 20%.

For the compound `CC(=O)O.CCNC(=O)[C@@H]1CCCN1C(=O)[C@H](CCCNC(=N)N)NC(=O)[C@H](CC(C)C)NC(=O)[C@@H](Cc1ccc(OC)cc1)NC(=O)[C@H](Cc1ccc(O)cc1)NC(=O)[C@H](CO)NC(=O)[C@H](Cc1c[nH]c2ccccc12)NC(=O)[C@H](COCc1ccccc1)NC(=O)OCc1ccccc1`, the inhibition in test [6] came out at 100%. Besides, the ED50 in test [2] is listed as 0.1 mg. Also, in test [3], the “inhibition (INH)” value came out at 100%.

For the compound `CC(C)C[C@H](NC(=O)[C@@H](CC(C)C)NC(=O)[C@H](Cc1ccc(O)cc1)NC(=O)[C@H](CO)NC(=O)[C@H](Cc1c[nH]c2ccccc12)NC(=O)[C@H](Cc1ccc(OCc2ccccc2)cc1)NC(=O)OCc1ccccc1)C(=O)N[C@@H](CCCNC(=N)N)C(=O)N1CCC[C@H]1C(=O)NCC(N)=O.Cl`, the ED50 in test [5] was 7 molar ratio; in test [2] it was greater than 1 mg. Also, the inhibition in test [6] is 57%. Moreover, in test [3], the “inhibition (INH)” value came out at 0%.

As for `CC(C)C[C@H](NC(=O)CNC(=O)[C@H](Cc1ccc(O)cc1)NC(=O)[C@H](CO)NC(=O)[C@H](Cc1c[nH]c2ccccc12)NC(=O)[C@@H]1CCC(=O)N1)C(=O)N[C@@H](CCCNC(=N)N)C(=O)N1CCC[C@H]1C(=O)NCC(N)=O` (HELM PEPTIDE1{[Glp].W.S.Y.G.L.R.P.G.[am]}$$$$V2.0), the inhibition in test [1] came to 60%.

For `CC(C)C[C@H](NC(=O)CNC(=O)[C@H](Cc1ccc(O)cc1)NC(=O)[C@H](CO)NC(=O)[C@H](Cc1c[nH]c2ccccc12)NC(=O)[C@H](Cc1ccc(OCc2ccccc2)cc1)NC(=O)OCc1ccccc1)C(=O)N[C@@H](CCCNC(=N)N)C(=O)N1CCC[C@H]1C(=O)NCC(N)=O.Cl` (Cbz-Y(Bn)WSYGLRPG-NH2), the inhibition in test [4] was 74%. In test [2], the ED50 is greater than 1 mg. Further, the “inhibition (INH)” value in test [3] is listed as 20%.

For the compound `CCNC(=O)[C@@H]1CCCN1C(=O)[C@H](CCCNC(=N)N)NC(=O)[C@H](CC(C)C)NC(=O)[C@@H](CCCNC(=N)N)NC(=O)[C@H](Cc1ccc(O)cc1)NC(=O)[C@H](CO)NC(=O)[C@H](Cc1c[nH]c2ccccc12)NC(=O)[C@H](CCC(N)=O)NC(=O)OCc1ccccc1.Cl`, the ED50 was 20 molar ratio in test [5] and greater than 1 mg in test [2]. The inhibition in test [4] came to 86%. For the same compound, the “inhibition (INH)” value in test [3] is given as 0%.

As to `CC(C)C[C@H](NC(=O)[C@@H](Cc1c[nH]c2ccccc12)NC(=O)[C@H](Cc1ccc(O)cc1)NC(=O)[C@H](CO)NC(=O)[C@H](Cc1c[nH]c2ccccc12)NC(=O)[C@H](CCC(N)=O)NC(=O)OCc1ccccc1)C(=O)N[C@@H](CCCNC(=N)N)C(=O)N1CCC[C@H]1C(=O)NCC(N)=O.Cl`, the values for the ED50 in test [5] and in test [2] were 8 molar ratio and greater than 1 mg, respectively. The inhibition in test [8] came to 87%. Besides, in test [3], the “inhibition (INH)” value was 0%.

In the case of `CC(C)C[C@H](NC(=O)CNC(=O)[C@H](Cc1ccc(O)cc1)NC(=O)[C@H](CO)NC(=O)[C@H](Cc1c[nH]c2ccccc12)NC(=O)[C@@H]1CCCN1C=O)C(=O)N[C@@H](CCCNC(=N)N)C(=O)N1CCC[C@H]1C(=O)NCC(N)=O` (HELM PEPTIDE1{[O=C[*:2]].P.W.S.Y.G.L.R.P.G.[am]}$$$$V2.0), in test [1], the inhibition was 53%.

`CC(=O)O.CC(C)C[C@H](NC(=O)[C@@H](Cc1ccccc1)NC(=O)[C@H](Cc1ccc(O)cc1)NC(=O)[C@H](CO)NC(=O)[C@H](Cc1c[nH]c2ccccc12)NC(=O)[C@H](COCc1ccccc1)NC(=O)OCc1ccccc1)C(=O)N[C@@H](CCCNC(=N)N)C(=O)N1CCC[C@H]1C(=O)N(C)C`: the ED50 is 5.9 molar ratio in test [5] and greater than 3 mg in test [2]. Moreover, the inhibition in test [6] worked out at 100%. In addition, the “inhibition (INH)” value in test [3] is given as 40%.

In the case of `CC(C)C[C@H](NC(=O)CNC(=O)[C@H](Cc1ccc(O)cc1)NC(=O)[C@H](CO)NC(=O)[C@H](Cc1c[nH]c2ccccc12)NC(=O)[C@@H](Cc1ccccc1)NC(=O)OCc1ccccc1)C(=O)N[C@@H](CCCNC(=N)N)C(=O)N1CCC[C@H]1C(=O)NCC(N)=O.Cl`, in test [4], the inhibition was found to be 76%. Further, in test [2], the ED50 is on record as greater than 1 mg. The “inhibition (INH)” value in test [3] is listed as 0%.
